Test results reported in PubChem BioAssay AID449757 (Broad Institute, 2010).
The source made the active and inactive calls.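 How the source made its calls: active means compounds whose fitted caspase activation midpoint falls no more than tenfold above the top tested dose; inconclusive means flat fit with activity between 30 and 70 percent, or failed fit; inactive means the rest.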

tested on: MEF Flag-A1-IRES-BIM, caspase-Glo luminescence, 3 h; assay: caspase activation in A1/BIM-primed MEFs, dose response, A1 (Bcl2A1) inhibitor project, cell-based, alternate construct, luminescence (AID 449757)
Procedure, shortened: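 Test system: Flag-A1-IRES-BIM-primed MEF cells. Technique: luminescent caspase activity measurement with CaspaseGlo reagent. Dosing: 100 nL compound added per well by pin transfer. Times: 3-h compound at 37 °C, 30-min cooling, 1-h reagent at RT. Buffer or medium: RPMI-1640 growth medium with 10% FBS.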

| Structure (SMILES) | AC50 |
| --- | --- |
| CC[C@H]1CN2CCc3cc(OC)c(OC)cc3[C@@H]2C[C@@H]1C[C@H]1NCCc2cc(OC)c(OC)cc21 | > 35 µM (inactive) |
| CCOc1cccc(C(=O)Nc2cccc(-c3nnc(-c4ccc(C)cc4)o3)c2)c1 | 8.37 µM |
| Cc1nn(Cc2c(Cl)cccc2Cl)c(C)c1NC(=O)c1cn(-c2ccccc2)nc1-c1ccccc1 | 19.2 µM |
| O=C(COc1ccccc1[N+](=O)[O-])Nc1ccc(NC(=O)c2cc3ccccc3o2)cc1 | 28.7 µM |
| Cc1cccc(Nc2nc(N)c([N+](=O)[O-])c(N3CCCC(C)C3)n2)c1 (stereo not drawn) | > 35 µM (inactive) |
| Cc1ccc(S(=O)(=O)c2nnn3c2nc(Nc2cccc(C)c2)c2ccccc23)cc1 | > 35 µM (inactive) |
| CCOc1cc(/C=C2/C(=N)N3C=CSC3=NC2=O)ccc1OCCCOc1ccccc1C | 35.4 µM |
| COc1ccc(NC(=O)CSc2nc3ccc(Nc4nc(N5CCOCC5)nc(N5CCOCC5)n4)cc3s2)cc1 | > 35 µM (inactive) |
| COc1ccc2c(-c3cc4ccc(OCc5ccc(F)cc5)cc4oc3=O)cc(=O)oc2c1 | 21.1 µM |
| O=C(NC[C@H]1CCCO1)c1cccc2c1C(=O)c1ccc(-c3ccc(F)cc3OCc3ccccc3)cc1S2(=O)=O | > 35 µM (inactive) |
| Cc1ccc(C)c(NC(=S)NC(NC(=O)Cc2cccc3ccccc23)C(Cl)(Cl)Cl)c1 (stereo not drawn) | 13.2 µM |
| CCOc1cc(C(=O)CSc2nnc(CNc3ccc(Cl)cc3)o2)ccc1NC(=O)CC | 15.3 µM |
| COc1cc(/C=C/[N+](=O)[O-])ccc1OC(=O)c1cccnc1 | 9.63 µM |
| COC(=O)[C@@]1(C)CC[C@]2(C)CC[C@@]3(C)C(=CC(=O)C4[C@@]5(C)CC[C@H](O)C(C)(C)[C@@H]5CC[C@]43C)[C@H]2C1 (stereo partly drawn) | > 35 µM (inactive) |
| CC(C)(C)C1CCc2onc(C(=O)Nc3cccc(O)c3)c2C1 (stereo not drawn) | > 35 µM (inactive) |
| Cc1ccc(S(=O)(=O)N(C)Cc2ccc(C(=O)N/N=C/c3ccc(OC(F)F)cc3)cc2)cc1 | > 35 µM (inactive) |
| CC(C)CCN(C(=O)Cc1ccc(Cl)c(Cl)c1)c1c(N)n(Cc2ccccc2)c(=O)[nH]c1=O | 16.9 µM |
| CC(C)(C)c1ccc2c(c1)OC(C(=O)N/N=C\c1ccc[nH]1)CO2 (stereo not drawn) | > 35 µM (inactive) |
| CCOC(=O)C1=C(c2ccccc2)O/C(=C(/C#N)C(F)(F)F)S1 | > 35 µM (inactive) |
| Nc1nc(F)nc2c1ncn2[C@@H]1O[C@H](CO)[C@@H](O)[C@H]1O | > 35 µM (inactive) |
| COC(=O)c1ccc2c(c1)C(C)(C)C(/C=C/c1ccc(O)cc1)=[N+]2C | 12.4 µM |

| Structure (SMILES) | AC50 |
| --- | --- |
| COc1ccc2c(c1)CCc1c(C(=O)Nc3cc(C)n(Cc4ccc(Cl)cc4)n3)noc1-2 | 21.9 µM |
| CCc1ccc(Nc2n[n+](-c3ccccc3)c(/C=C/c3ccccc3)s2)cc1 | 10.3 µM |
| CCOc1cc(/C=N/Nc2cc(C)nc(-n3nc(C)cc3C)n2)ccc1O | > 35 µM (inactive) |
| COc1ccccc1-c1cc(C(F)(F)F)nc(S(=O)(=O)CCCC(=O)NC(C)C)n1 | 8.84 µM |
| Cc1ccc(N(Cc2cc(=O)[nH]c3ccccc23)C(=O)CCl)cc1 | > 35 µM (inactive) |
| CCOC(=O)c1ccc(-c2ccc(/C=N/NC(=O)CN(c3cccc(C)c3)S(C)(=O)=O)o2)cc1 | 36.2 µM |
| CCn1c(SCC(=O)c2ccccc2)nnc1-c1cc2cc(Br)ccc2o1 | > 35 µM (inactive) |
| COc1cc(-c2cc(-c3ccccc3)nc(SCC(=O)Nc3nccs3)c2C#N)cc(OC)c1OC | > 35 µM (inactive) |
| Cc1cc(C)cc(Cn2ncc(Cl)c(Cl)c2=O)c1 | > 35 µM (inactive) |
| CCOC(=O)Cc1csc(/N=C/c2c(O)n(-c3ccc(C)c(C)c3)c(=O)c3ccccc23)n1 | 15.9 µM |
| CC1=NNC(=O)/C1=C\c1cn(-c2ccccc2)nc1-c1ccccc1 | 10.4 µM |
| CC(C)(C)[C@H](N)C(=O)N[C@H]1CCC2C3CC=C4C[C@@H](O)CC[C@]4(C)C3CC[C@@]21C (stereo partly drawn) | > 35 µM (inactive) |
| CN(c1ccccc1)c1ccc(/C=C/[N+](=O)[O-])cc1 | 10.2 µM |
| CCC1CCCCN1S(=O)(=O)c1ccc(NC(=O)c2nc(S(C)(=O)=O)ncc2Cl)cc1 (stereo not drawn) | 3.73 µM |
| Cc1ccc2nc(N(CCCN(C)C)C(=O)c3ccc(S(=O)(=O)N4CCc5ccccc5C4)cc3)sc2c1 | > 35 µM (inactive) |
| O=c1c(Cl)c(Cl)cnn1Cc1ccccc1Cl | > 35 µM (inactive) |
| O=C(Oc1cccc(/C=N/Nc2nc(Nc3ccccc3)nc(N3CCOCC3)n2)c1)c1ccco1 | > 35 µM (inactive) |
| Cn1cc([N+](=O)[O-])c(C(=O)Nc2cc(Oc3ccccc3)cc([N+](=O)[O-])c2)n1 | 19.5 µM |
| CC(C)N=c1scc(-c2ccco2)n1/N=C/c1ccc(O)c(O)c1 | > 35 µM (inactive) |
| Cc1ccc(C(=O)/C=C/C(=O)c2ccc(C)cc2)cc1 | 5.64 µM |
| N#C/C(=C\c1ccc(OCc2ccccc2)cc1)C(=O)Nc1nc2c(s1)CCN(Cc1ccccc1)C2 | > 35 µM (inactive) |

| Structure (SMILES) | AC50 |
| --- | --- |
| CCS(=O)(=O)c1ncc(Cl)c(C(=O)Nc2ccc(S(=O)(=O)N3CCC(C)CC3)cc2)n1 | > 35 µM (inactive) |
| O=C(NC1CCCCC1)C(c1ccc(F)cc1)N(CCc1ccccc1)C(=O)CN1C(=O)c2ccccc2S1(=O)=O (stereo not drawn) | 7.6 µM |
| CCOC(=O)c1c(C)oc2c1c(CN1CCN(C(=O)OCC)CC1)c(O)c1ccccc12 | 7.15 µM |
| CCCc1ccc(OCc2ccc(C(=O)N/N=C/c3cccc([N+](=O)[O-])c3)o2)c(OC)c1 | 6.57 µM |
| COc1ccc(NC(=O)c2cccc3c2C(=O)c2ccc(-c4ccc(F)cc4OCc4ccccc4)cc2S3(=O)=O)cc1 | > 35 µM (inactive) |
| CCOC(=O)c1sc(NC(=O)CSc2nc(C)cc(C)c2C#N)c(C#N)c1C | > 35 µM (inactive) |
| O=C(NCc1ccccc1Br)c1cccc2c1C(=O)c1ccc(-c3ccc(OC(F)(F)F)cc3)cc1S2(=O)=O | > 35 µM (inactive) |
| O=C(CN(c1ccc(Br)cc1)S(=O)(=O)c1ccc(Cl)c([N+](=O)[O-])c1)NCCc1ccccc1 | > 35 µM (inactive) |
| COCc1cc(C)nc(SCC(=O)Nc2nc(C)cs2)c1C#N | > 35 µM (inactive) |
| N#CC(C#N)=C1C=CC=CN1/C(=C\c1ccccc1Cl)C(=O)c1ccccc1 | 3.43 µM |
| COc1ccc(-c2nc(NC(=O)c3n[nH]c(=O)c4ccccc34)sc2C)cc1 | > 35 µM (inactive) |
| Cc1ccc(NC(=O)c2cc(N3C(=O)C=CC3=O)ccc2N2CCOCC2)cc1Cl | 15.8 µM |
| CCOC(=O)/C(=C\c1ccc(OC(F)F)cc1)C1=Nn2c(nnc2-c2ccc(Cl)cc2)SC1 | 4.71 µM |
| Cc1cccc(C)c1NC(=O)CSc1nc(C)c(CC(=O)c2ccc(Br)cc2)c(C)c1C#N | 28.8 µM |
| COc1ccc(C2CC(c3c(O)cc(C)oc3=O)=NCCS2)c(OC)c1 (stereo not drawn) | > 35 µM (inactive) |
| CCOc1ccc(OCC(=O)N(CCC2=CCCCC2)c2c(N)n(Cc3ccccc3)c(=O)[nH]c2=O)cc1 | 20.9 µM |
| COc1ccc(C=C2C=C(C(C)(C)C)C(=O)C(C(C)(C)C)=C2)cc1OC | 3.49 µM |
| CCCCCCCC/C=C\CCCCCCCC(=O)NCCc1ccc(O)c(O)c1 | 11.6 µM |
| C=CC(=O)Nc1ccc(CN2C(=O)N(c3c(Cl)c(OC)cc(OC)c3Cl)Cc3cnc(NCCCCN(CC)CC)nc32)cc1 | > 35 µM (inactive) |
| CC(=O)[C@]1(O)Cc2c(O)c3c(c(O)c2[C@@H](O[C@H]2C[C@H](N)[C@H](O)[C@H](C)O2)C1)C(=O)c1ccccc1C3=O | > 35 µM (inactive) |
| O=C(NCc1ccccc1Cl)c1cccc2c1C(=O)c1ccc(-c3ccc(OC(F)(F)F)cc3)cc1S2(=O)=O | > 35 µM (inactive) |
